From PubChem BioAssay
An excerpt weighted towards active compounds, which were near 5.4% of everything screened.
PostGolgi yeast: phenotypic screen on post-Golgi transport, primary screen | post-Golgi transport phenotypic cell assay | AID 739, 2007 | inhibition, % at 10 µM | 98,000 tested, 0.9% active;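 further: yeast cells grown in 1536-well plates; yeast grown about 18 h at 30C before absorbance read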
PLAP activator: PLAP enzyme activators, biochemical, luminescence, HTS; purified PLAP enzyme, luminescent substrate read-out; hits give high values; 96,000 tested, 1.2% active; activation fold at 20 µM; Alkaline phosphatase, placental type (Homo sapiens), P05187; in the data active means activation fold above about 2
Target sequence (P05187 whole entry, looked up): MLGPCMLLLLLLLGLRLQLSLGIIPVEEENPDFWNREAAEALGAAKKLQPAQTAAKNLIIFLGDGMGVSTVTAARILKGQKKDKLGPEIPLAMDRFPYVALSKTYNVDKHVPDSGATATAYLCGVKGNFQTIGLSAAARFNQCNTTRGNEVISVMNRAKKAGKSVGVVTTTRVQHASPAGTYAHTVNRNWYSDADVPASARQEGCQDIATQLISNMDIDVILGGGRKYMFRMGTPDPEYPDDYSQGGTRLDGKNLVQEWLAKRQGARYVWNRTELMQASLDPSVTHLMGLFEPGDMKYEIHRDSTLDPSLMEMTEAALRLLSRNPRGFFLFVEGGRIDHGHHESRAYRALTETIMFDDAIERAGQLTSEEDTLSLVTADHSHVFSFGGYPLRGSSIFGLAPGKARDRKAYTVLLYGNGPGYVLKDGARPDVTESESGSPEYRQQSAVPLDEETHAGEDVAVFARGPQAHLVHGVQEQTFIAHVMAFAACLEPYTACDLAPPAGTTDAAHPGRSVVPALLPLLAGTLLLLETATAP
tolC growth inh: growth inhibitors of E. coli tolC mutant, primary screen, strain BW25113 ΔtolC::kan, 384-well. OD615. growth inhibition, % at 10 µM (by protocol). 65,000 tested, 2.2% active. AID 573, 2007;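 active means growth inhibition at or above a cutoff equal to the mean over every tested compound plus 3 SD, cut at about 60% in these data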;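 further: growth measured after 20 h incubation at 37 °C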
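test system = E. coli BW25113 ΔtolC::kan bacteria | medium = LB with kanamycin 50 µg/mL | signal = OD at 615 nm | schedule = 37 °C, 20 h exposure | evaluation = % inhibition of E. coli growth | compound dosing = one dose of 10 µM final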
PostGolgi ctrl: growth inhibition of yeast control strain, primary screen, counter-screen for post-Golgi transport modulator project; efflux-deficient yeast background strain, growth absorbance A615, 16 h; inhibition, % at 10 µM; 98,000 tested, 5% active; AID 738, 2007
HePTP inhibitor: inhibitors of human HePTP phosphatase, primary screen, biochemical, absorbance, leukemia target. 110,000 tested, 0.64% active. Tyrosine-protein phosphatase non-receptor type 7 (Homo sapiens), P35236. recombinant HePTP phosphatase activity, OD absorbance. inhibition, % at 20 µM. AID 521, 2006; in the data active means inhibition above about 50%;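 further: plate controls were vehicle for no effect and reference inhibitor for full effect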
E coli WT exp: growth inhibitors of wild-type E. coli, primary screen, strain BW25113, expanded library, OD600; OD600 absorbance; growth inhibition, % at 100 µM; 98,000 tested, 0.15% active; AID 710, 2007;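 active means growth inhibition above about 50% at one test dose, limit read from the data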;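 further: growth measured after 20 h incubation at 37 °C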
Numbers without * were called inactive; . = no result given. Unless noted, no stated cut-off is given here; in the data, active means inhibition above about 30%; inactive means the rest.

SMILES	PostGolgi yeast	PLAP activator	tolC growth inh	PostGolgi ctrl	HePTP inhibitor	E coli WT exp
COc1ccc(/C=C(/C(=O)Nc2ccccc2C(=O)N2CCCC2)c2ccccc2)cc1	2	1.5	.	36*	.	-17
COc1ccc(NC(=S)Nc2cc(-c3ccccc3)[nH]n2)cc1Cl	-8	1	.	30*	.	4
COc1ccc2nc(NC(=O)C3COc4ccccc4O3)sc2c1 (stereo unspecified)	4	1.2	93*	36*	6	-9
CCS(=O)(=O)N1Cc2ccccc2CC1C(=O)Nc1nc2ccccc2[nH]1 (stereo unspecified)	-7	2.4*	5	1	4	2
CCOC(=O)c1ccc(NC2=C(N3CCCCC3)C(=O)c3ccccc3C2=O)cc1	.	.	.	.	6	.
CCCCNC(=O)c1onc(CSc2ccccc2C)c1C(=O)O	-1	1.1	.	-3	.	-5
CNC(=S)NNC(=O)CCn1nc(C)c(Br)c1C	-13	2.1*	.	37*	.	6
Cc1c(-c2ccc(Cl)cc2Cl)nc2ccccc2c1C(=O)O	.	.	.	.	-1	.
Cc1cc(NC(=O)CCC(=O)N(CC(=O)NC2CCCC2)c2ccc3c(c2)OCCO3)no1	-1	0.9	-14	-3	9	0
CCOc1ccccc1N/C=C/C(=O)C(C)(C)C	-18	0.9	0	33*	-12	-4
COc1cc(O)oc1C=Nc1ccc(Cl)cc1Cl	11	1.1	.	-2	.	0
C/C(=N\Nc1ccc([N+](=O)[O-])cc1)c1cccc(N)c1	31*	0.5	.	5	.	13
CCc1ccccc1OCCCNC(C)(C)C	.	.	.	.	4	.
O=C(Nc1ccccc1I)c1ccccc1C(F)(F)F	.	.	.	.	8	.
Cc1csc(-c2cc3ccc(OC/C=C/c4ccccc4)cc3oc2=O)n1	.	.	.	.	6	.
COc1ccc2c(c1)C(C)CC(C)(C)N2C(=O)CSc1ncn[nH]1 (stereo unspecified)	-7	2.4*	0	0	2	-5
O=C(COc1ccc(Cl)cc1)Nc1ccc2ccccc2c1	.	.	.	.	8	.
O=C(Cc1cccs1)Nc1nc2c(s1)CCCC2	35*	0.9	49	-3	4	16
Cc1ccc(CSc2nc3c(c(=O)[nH]c(=O)n3C)n2CCC(C)C)cc1	2	1.3	23	41*	4	-6
c1ccc(Nc2nc(N3CCCC3)nc(N3CCCC3)n2)cc1	8	0.7	.	70*	.	-2
CC(C)c1ccc(S(=O)(=O)c2n[nH]n3c2nc(=O)c2ccccc23)cc1	0	.	17	57*	.	-13
O=C(CN1CCN(Cc2ccccc2F)C1=O)NCc1ccco1	-7	2*	.	0	.	5
Cc1ccc(Oc2ccc(NC(=O)Cn3ccsc3=N)cc2)cc1	0	1.3	.	2	.	42
COc1cc(/C=C2\C(=O)NC(=S)N(c3ccccc3)C2=O)cc([N+](=O)[O-])c1O	.	.	.	.	59*	.
Cc1onc(-c2c(Cl)cccc2Cl)c1C(=O)NC1CCCC1	.	.	.	.	-13	.
SMILES	PostGolgi yeast	PLAP activator	tolC growth inh	PostGolgi ctrl	HePTP inhibitor	E coli WT exp
COc1cc(Nc2nnc(C)s2)c(Cl)cc1Cl	-3	1.1	.	9	.	4
COc1ccc(NC(=O)CCN2C(=O)/C(=C/c3ccc(F)cc3)SC2=S)cc1	.	.	.	.	5	.
O=C1NC(=S)N(c2ccccc2)C(=O)/C1=C/c1ccc(O)c(Cl)c1	.	.	.	.	-13	.
Fc1ccc(-c2ccc(C(=S)N3CCN(c4ccccc4)CC3)o2)cc1	.	.	.	.	8	.
CCn1c(CNc2ccc(C(=O)O)cc2)nc2ccccc21	39*	1.1	.	11	.	-2
CCOC(=O)N1CCC(NC(=O)Cn2ncc3c2-c2cc(C)ccc2OC3)CC1	1	1.5	-3	5	6	-1
O=C(Nc1cccc2cccnc12)c1ccc(Br)o1	16	1.1	93*	16	20	7
C/C(=C1/SC(N2CCCC2)=NC1=O)c1ccc(Br)cc1	-1	1.4	25	33*	6	20
Oc1ccc(Cl)cc1-c1cc(-c2ccccc2)n[nH]1	8	1.1	100*	65*	6	1
COc1ccc2nc(NC(=O)c3cccc(OCc4c(C)noc4C)c3)sc2c1	18	1.3	45	33*	2	-7
Cc1cccc(CN2C(=O)CCSc3ccc(Cl)cc32)c1	8	1.1	.	28	.	4
CCc1cc(C(=O)COc2ccccc2F)c(O)cc1O	0	0.9	100*	16	-4	18
COc1ccc(/C=C2\C(=O)NC(=O)N(c3ccccc3Cl)C2=O)cc1Br	.	.	.	.	14	.
Cc1ccc(C)c(NC(=S)NNC(=O)c2ccco2)c1	1	2.5*	.	19	.	-6
CCCCN1C(=O)/C(=C\c2ccc(Cl)cc2Cl)SC1=S	.	.	.	.	3	.
Cc1cc(C(=O)O)ccc1-n1c(C)ccc1C	11	.	7	1	104*	-2
O=C(NCc1ccccc1)c1cc(S(=O)(=O)N2CCC3(CC2)OCCO3)ccc1F	3	1.1	11	1	4	-2
COc1ccc(C(=O)NNC(=O)CSc2nnc(COc3ccc4ccccc4c3)n2C)cc1	-6	1	.	5	.	-9
COc1ccc2c(c1)CCc1c(C(=O)N3CCOCC3)noc1-2	19	1.5	-2	-1	4	-3
Cc1nn(-c2ccccn2)c(C)c1Oc1ccccc1O	34*	0.9	5	0	4	2
CCCn1c(=O)c2ccccc2n2c(SCc3cc(=O)n4ccsc4n3)nnc12	.	.	-11	.	-7	.
O=C(Cc1cn2ccsc2n1)Nc1nc2c(s1)CCCC2	7	2*	59	11	6	9
O=C(Nc1ncc2c(n1)-c1ccccc1CC2)c1cccc(Cl)c1	5	0.8	.	12	.	21
CCc1cc2c(=O)c(Oc3ccccc3F)c(C)oc2c(CN(C)C)c1O	51*	1.2	-6	-2	5	6
COCCn1nnnc1CN1CCC(O)(c2cccc(C(F)(F)F)c2)CC1	8	1.1	-11	3	-4	-8
C=CCn1c(SCC(=O)Nc2ccc3c(c2)OCO3)nnc1-c1cc(Br)ccc1O	0	1.3	74*	14	5	-3
CCOC(=O)/C(C#N)=C1\C(=O)Nc2ccccc21	.	.	.	.	4	.
Cc1cc(C(=O)OCC(=O)N2CCN(C(=O)c3ccco3)CC2)c(C)n1-c1ccc(F)cc1	-6	1.5	7	7	10	2
CCCc1cc(C(=O)Nc2cc(OC)c(Cl)cc2OC)no1	-7	0.9	2	8	-3	3
Cc1ccccc1NS(=O)(=O)c1cc(C(=O)NCCC2=CCCCC2)ccc1Cl	-1	1.1	.	17	.	-8
